Measurements published in ChEMBL document CHEMBL4689842, “EUbOPEN Chemogenomics Library wave 1” (2021).

Columns and labels:
[1] = test system: U2OS; test: Multiplex assay against U2OS; assay type: toxicity, cell-based; settings: human
How it was run: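 Cells were classed with CellPathfinder machine-learning gating, first as Hoechst high-intensity objects or normal cells, then (normal cells) as healthy, pyknosed or fragmented nuclei, and finally (pyknosed cells) as mitotic or apoptotic. Staining of live cells at seeding used Hoechst33342, BioTracker Green Microtubule Cytoskeleton Dye, MitoTracker Red and Annexin V Alexa Fluor 680, with imaging on a CQ1 microscope at 37°C and 5% CO2 after compound addition. Tubulin, mitochondrial-mass and membrane-permeability phenotypes are per cents of healthy-nucleus cells.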

[2] = test system: U2OS; test: Incucyte cell viability with U2OS; assay type: toxicity, cell-based; settings: human, 10 µM, compound concentration 10 uM; further: filed as whole numbers so only -1 and 0 and 1 occur
[3] = 12 h, 1 µM, compound concentration 1 uM, replicate 1
[4] = 12 h, 1 µM, compound concentration 1 uM, replicate 2
[5] = 12 h, 10 µM, compound concentration 10 uM, replicate 1
[6] = 12 h, 10 µM, compound concentration 10 uM, replicate 2
[7] = 24 h, 1 µM, compound concentration 1 uM, replicate 1
[8] = 24 h, 1 µM, compound concentration 1 uM, replicate 2
[9] = 24 h, 10 µM, compound concentration 10 uM, replicate 1
[10] = 24 h, 10 µM, compound concentration 10 uM, replicate 2
[11] = 48 h, 1 µM, compound concentration 1 uM, replicate 1
[12] = 48 h, 1 µM, compound concentration 1 uM, replicate 2
[13] = 48 h, 10 µM, compound concentration 10 uM, replicate 1
[14] = 48 h, 10 µM, compound concentration 10 uM, replicate 2

**Q.** What does the source list for `CC(/C=C1\SC(=S)N(CCCC(=O)Nc2ccc(C(=O)O)c(O)c2)C1=O)=C\c1ccccc1`?
**A.** Population Apoptotic (%) [1, 3]: 53%; Population Fragmented Nuclei (%) [1, 3]: 8%; Population Healthy Nuclei (%) [1, 3]: 77%; Population Hoechst High Intensity Objects (%) [1, 3]: 3%; Population Membrane Permeable-Phenotype (%) [1, 3]: 7%; Population Mitochondria Different-Phenotype (%) [1, 3]: 5%; Population Mitotic Cells (%) [1, 3]: 46%; Population Normal (%) [1, 3]: 96%; Population Pyknosed Nuclei (%) [1, 3]: 13%; Population Tubulin-Different-Phenotype (%) [1, 3]: 13%; Total Cell Count [1, 3]: 154; Population Apoptotic (%) [1, 4]: 33%; Population Fragmented Nuclei (%) [1, 4]: 10%; Population Healthy Nuclei (%) [1, 4]: 81%; Population Hoechst High Intensity Objects (%) [1, 4]: 6%; Population Mitochondria Different-Phenotype (%) [1, 4]: 7%; Population Mitotic Cells (%) [1, 4]: 66%; Population Normal (%) [1, 4]: 93%; Population Pyknosed Nuclei (%) [1, 4]: 7%; Population Tubulin-Different-Phenotype (%) [1, 4]: 7%; Total Cell Count [1, 4]: 65; Population Apoptotic (%) [1, 5]: 42%; Population Fragmented Nuclei (%) [1, 5]: 7%; Population Healthy Nuclei (%) [1, 5]: 86%; Population Hoechst High Intensity Objects (%) [1, 5]: 9%; Population Membrane Permeable-Phenotype (%) [1, 5]: 9%; Population Mitochondria Different-Phenotype (%) [1, 5]: 5%; Population Mitotic Cells (%) [1, 5]: 57%; Population Normal (%) [1, 5]: 90%; Population Pyknosed Nuclei (%) [1, 5]: 5%; Population Tubulin-Different-Phenotype (%) [1, 5]: 8%; Total Cell Count [1, 5]: 117; Population Apoptotic (%) [1, 6]: 44%; Population Fragmented Nuclei (%) [1, 6]: 17%; Population Healthy Nuclei (%) [1, 6]: 72%; Population Hoechst High Intensity Objects (%) [1, 6]: 7%; Population Membrane Permeable-Phenotype (%) [1, 6]: 6%; Population Mitochondria Different-Phenotype (%) [1, 6]: 6%; Population Mitotic Cells (%) [1, 6]: 55%; Population Normal (%) [1, 6]: 92%; Population Pyknosed Nuclei (%) [1, 6]: 10%; Population Tubulin-Different-Phenotype (%) [1, 6]: 9%; Total Cell Count [1, 6]: 88; Population Apoptotic (%) [1, 7]: 53%; Population Fragmented Nuclei (%) [1, 7]: 6%; Population Healthy Nuclei (%) [1, 7]: 83%; Population Hoechst High Intensity Objects (%) [1, 7]: 4%; Population Membrane Permeable-Phenotype (%) [1, 7]: 5%; Population Mitochondria Different-Phenotype (%) [1, 7]: 9%; Population Mitotic Cells (%) [1, 7]: 46%; Population Normal (%) [1, 7]: 95%; Population Pyknosed Nuclei (%) [1, 7]: 10%; Population Tubulin-Different-Phenotype (%) [1, 7]: 5%; Total Cell Count [1, 7]: 151; Population Apoptotic (%) [1, 8]: 54%; Population Fragmented Nuclei (%) [1, 8]: 12%; Population Healthy Nuclei (%) [1, 8]: 76%; Population Hoechst High Intensity Objects (%) [1, 8]: 6%; Population Membrane Permeable-Phenotype (%) [1, 8]: 4%; Population Mitochondria Different-Phenotype (%) [1, 8]: 10%; Population Mitotic Cells (%) [1, 8]: 45%; Population Normal (%) [1, 8]: 93%; Population Tubulin-Different-Phenotype (%) [1, 8]: 12%; Total Cell Count [1, 8]: 64; Population Apoptotic (%) [1, 9]: 36%; Population Fragmented Nuclei (%) [1, 9]: 11%; Population Healthy Nuclei (%) [1, 9]: 81%; Population Hoechst High Intensity Objects (%) [1, 9]: 5%; Population Membrane Permeable-Phenotype (%) [1, 9]: 5%; Population Mitochondria Different-Phenotype (%) [1, 9]: 8%; Population Mitotic Cells (%) [1, 9]: 63%; Population Normal (%) [1, 9]: 94%; Population Pyknosed Nuclei (%) [1, 9]: 6%; Population Tubulin-Different-Phenotype (%) [1, 9]: 6%; Total Cell Count [1, 9]: 151; Population Apoptotic (%) [1, 10]: 44%; Population Fragmented Nuclei (%) [1, 10]: 9%; Population Healthy Nuclei (%) [1, 10]: 83%; Population Hoechst High Intensity Objects (%) [1, 10]: 4%; Population Mitochondria Different-Phenotype (%) [1, 10]: 14%; Population Mitotic Cells (%) [1, 10]: 55%; Population Normal (%) [1, 10]: 95%; Population Pyknosed Nuclei (%) [1, 10]: 7%; Population Tubulin-Different-Phenotype (%) [1, 10]: 14%; Total Cell Count [1, 10]: 115; Population Apoptotic (%) [1, 11]: 61%; Population Fragmented Nuclei (%) [1, 11]: 2%; Population Healthy Nuclei (%) [1, 11]: 92%; Population Hoechst High Intensity Objects (%) [1, 11]: 1%; Population Membrane Permeable-Phenotype (%) [1, 11]: 1%; Population Mitochondria Different-Phenotype (%) [1, 11]: 9%; Population Mitotic Cells (%) [1, 11]: 38%; Population Normal (%) [1, 11]: 98%; Population Pyknosed Nuclei (%) [1, 11]: 5%; Population Tubulin-Different-Phenotype (%) [1, 11]: 10%; Total Cell Count [1, 11]: 142; Population Apoptotic (%) [1, 12]: 50%; Population Fragmented Nuclei (%) [1, 12]: 7%; Population Healthy Nuclei (%) [1, 12]: 84%; Population Hoechst High Intensity Objects (%) [1, 12]: 4%; Population Membrane Permeable-Phenotype (%) [1, 12]: 10%; Population Mitochondria Different-Phenotype (%) [1, 12]: 14%; Population Mitotic Cells (%) [1, 12]: 50%; Population Normal (%) [1, 12]: 95%; Population Pyknosed Nuclei (%) [1, 12]: 8%; Population Tubulin-Different-Phenotype (%) [1, 12]: 14%; Total Cell Count [1, 12]: 60; Population Apoptotic (%) [1, 13]: 31%; Population Fragmented Nuclei (%) [1, 13]: 5%; Population Healthy Nuclei (%) [1, 13]: 87%; Population Hoechst High Intensity Objects (%) [1, 13]: 2%; Population Membrane Permeable-Phenotype (%) [1, 13]: 2%; Population Mitochondria Different-Phenotype (%) [1, 13]: 11%; Population Mitotic Cells (%) [1, 13]: 68%; Population Normal (%) [1, 13]: 97%; Population Pyknosed Nuclei (%) [1, 13]: 7%; Population Tubulin-Different-Phenotype (%) [1, 13]: 11%; Total Cell Count [1, 13]: 241; Population Apoptotic (%) [1, 14]: 16%; Population Fragmented Nuclei (%) [1, 14]: 4%; Population Healthy Nuclei (%) [1, 14]: 92%; Population Hoechst High Intensity Objects (%) [1, 14]: 0%; Population Membrane Permeable-Phenotype (%) [1, 14]: 1%; Population Mitochondria Different-Phenotype (%) [1, 14]: 17%; Population Mitotic Cells (%) [1, 14]: 83%; Population Normal (%) [1, 14]: 99%; Population Pyknosed Nuclei (%) [1, 14]: 2%; Population Tubulin-Different-Phenotype (%) [1, 14]: 19%; Total Cell Count [1, 14]: 147; Growth Rate ([2]; 0 h, replicate number 1, timepoint 0 hours): 0; Growth Rate ([2]; 6 h, replicate number 1, timepoint 6 hours): 0; Growth Rate ([2]; 12 h, replicate number 1, timepoint 12 hours): 1; Growth Rate ([2]; 18 h, replicate number 1, timepoint 18 hours): 1; Growth Rate ([2]; 24 h, replicate number 1, timepoint 24 hours): 1
